Measurements reported in ChEMBL document CHEMBL1126736, “Synthesis and antiherpes virus activity of 1,5-anhydrohexitol nucleosides” (J Med Chem, 1993).
Values after ≈ are worked out from the molar mass of the structure shown.

Assays:
HEL = assay: Inhibitory concentration required to inhibit cell growth by 50% in human embryonic lung (HEL) cell culture; assay type: functional
Summary of the method: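 Uninfected HEL cells grown in 96-well trays. The value is the concentration that reduces cell growth by 50%. Single representative experiment.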

Human alphaherpesvirus 3 [1] = assay: (§1) Inhibitory concentration against TK-VZV strain YS-R in human embryonic lung (HEL) cell culture; assay type: functional
Summary of the method: (§2)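 Plaque-reduction assay in human embryonic lung (HEL) cells grown in 96-well trays. The value is the concentration that reduces virus plaque formation by 50%. Single representative experiment.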

L1210 = assay: Inhibitory concentration required to reduce the growth of murine L1210 cells by 50%; assay type: functional, cell-based; settings: Mus musculus
Summary of the method: (§3)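 Cytostatic assay. The value is the concentration that reduces the growth (viability) of the cells by 50%.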

Human alphaherpesvirus 2 [2] = assay: Inhibitory concentration against HSV type 2 strain G in human embryonic skin muscle (ESM) fibroblast cell culture; assay type: functional
Summary of the method: (§4)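 Assay in human embryonic skin-muscle (ESM) cells grown in 96-well trays. The value is the concentration that reduces virus-induced cytopathicity by 50%. Single representative experiment.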

Human alphaherpesvirus 1 [3] = assay: Inhibitory concentration against HSV type 1 strain KOS in human embryonic skin muscle (ESM) fibroblast cell culture; assay type: functional
Vaccinia virus = assay: Inhibitory concentration against VV in human embryonic skin muscle (ESM) fibroblast cell culture; assay type: functional; settings: Orthopoxvirus vaccinia
Cytomegalovirus [4] = assay: Inhibitory concentration against CMV strain AD169 in human embryonic lung (HEL) cell culture; assay type: functional; settings: Human betaherpesvirus 5; summary of the method: as §2
Cytomegalovirus [5] = assay: Inhibitory concentration against CMV strain Davis in human embryonic lung (HEL) cell culture; assay type: functional; settings: Human betaherpesvirus 5; summary of the method: as §2
Human alphaherpesvirus 1 [6] = assay: Inhibitory concentration against TK-HSV type 1 strain B2006 in human embryonic skin muscle (ESM) fibroblast cell culture; assay type: functional; summary of the method: as §4
Human alphaherpesvirus 3 [7] = assay: Inhibitory concentration against VZV strain YS in human embryonic lung (HEL) cell culture; assay type: functional
[8] = tested on: Human immunodeficiency virus 2; assay: Inhibitory concentration required to achieve 50% protection of MT-4 cells against cytopathicity of […]; assay type: functional, organism-based; settings: Human immunodeficiency virus 2, MT4
Summary of the method: (§5)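 MT-4 cells infected with HIV-1 (strain III_B) or HIV-2 (strain ROD). The value is the concentration that protects the cells from virus cytopathicity by 50%.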

[9] = tested on: Human immunodeficiency virus 1; assay: Inhibitory concentration required to achieve 50% protection of MT-4 cells against cytopathicity of […]; assay type: functional, organism-based; settings: Human immunodeficiency virus 1, MT4; summary of the method: as §5
Human alphaherpesvirus 2 [10] = assay: Inhibitory concentration against HSV type 2 strain Lyons in human embryonic skin muscle (ESM) fibroblast cell culture; assay type: functional; summary of the method: as §4
MT4 = assay: Inhibitory concentration required to reduce the growth of human MT-4 cells by 50%; assay type: functional, cell-based; summary of the method: as §3
CCRF-CEM = assay: Inhibitory concentration required to reduce the growth of human CEM cells by 50%; assay type: functional, cell-based; summary of the method: as §3
ESM = assay: Inhibitory concentration required for morphologic alteration in normal cell in human embryonic skin muscle (ESM) fibroblast cell culture; assay type: functional
Summary of the method: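 Uninfected ESM cells in 96-well trays, examined under the microscope. The value is the minimal concentration that causes a detectable change in normal cell morphology. Tested up to 400 μg/mL. Single representative experiment.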

Human alphaherpesvirus 3 [11] = assay: Inhibitory concentration against VZV strain OKA in human embryonic lung (HEL) cell culture; assay type: functional
Human alphaherpesvirus 3 [12] = assay: Inhibitory concentration against TK-VZV strain 07-1 in human embryonic lung (HEL) cell culture; assay type: functional
Human alphaherpesvirus 2 [13] = assay: Inhibitory concentration against HSV type 2 strain 196 in human embryonic skin muscle (ESM) fibroblast cell culture; assay type: functional; summary of the method: as §4
FM3A = assay: Inhibitory concentration required to reduce the growth of murine FM3A cells by 50%; assay type: functional, cell-based; settings: Mus musculus; summary of the method: as §3
[14] = tested on: Vesicular stomatitis virus; assay: Inhibitory concentration against VSV in human embryonic skin muscle (ESM) fibroblast cell culture; assay type: functional
Human alphaherpesvirus 1 [15] = assay: Inhibitory concentration against HSV type 1 strain Mc Intyre in human embryonic skin muscle (ESM) fibroblast cell culture; assay type: functional; summary of the method: as §4
MOLT-4 = assay: Inhibitory concentration required to reduce the growth of human MOLT-4 cells by 50%; assay type: functional, cell-based; summary of the method: as §3
Human alphaherpesvirus 1 [16] = assay: Inhibitory concentration against HSV type 1 strain F in human embryonic skin muscle (ESM) fibroblast cell culture; assay type: functional; summary of the method: as §4
Human alphaherpesvirus 3 [17] = assay: as §1; assay type: functional; remark: listed apart in the source

Structure (SMILES) | MIC (HEL) [µg/mL] | IC50 (L1210) [µg/mL] | MIC (Human alphaherpesvirus 2 [2]) [µg/mL] | MIC (Human alphaherpesvirus 1 [3]) [µg/mL] | MIC (Vaccinia virus) [µg/mL] | MIC (Cytomegalovirus [4]) [µg/mL] | MIC (Cytomegalovirus [5]) [µg/mL] | MIC (Human alphaherpesvirus 1 [6]) [µg/mL] | MIC (Human alphaherpesvirus 3 [7]) [µg/mL] | IC50 [8] [µg/mL] | IC50 [9] [µg/mL] | MIC (Human alphaherpesvirus 2 [10]) [µg/mL] | MIC (ESM) [µg/mL] | MIC (Human alphaherpesvirus 3 [11]) [µg/mL] | MIC (Human alphaherpesvirus 3 [12]) [µg/mL] | MIC (Human alphaherpesvirus 2 [13]) [µg/mL] | MIC [14] [µg/mL] | MIC (Human alphaherpesvirus 1 [15]) [µg/mL] | MIC (Human alphaherpesvirus 1 [16]) [µg/mL] | MIC (Human alphaherpesvirus 3 [17]) [µg/mL] | other results
Nc1ncnc2c1ncn2[C@@H]1CO[C@H](CO)[C@@H](O)C1 | > 50 | > 100 | 7 (≈ 26.4 µM) | 7 (≈ 26.4 µM) | 40 (≈ 151 µM) | > 10 | > 10 | 150 (≈ 565 µM) | 4 (≈ 15.1 µM) | > 4 | > 4 | 1 (≈ 3.77 µM) | > 400 | 4 (≈ 15.1 µM) | 10 (≈ 37.7 µM) | 0.04 (≈ 0.151 µM) | > 200 | 20 (≈ 75.4 µM) | 4 (≈ 15.1 µM) | – | MIC (Human alphaherpesvirus 3 [1]): 3.2 µg/mL (≈ 12.1 µM); IC50 (MT4): 12.5 µg/mL (≈ 47.1 µM); IC50 (CCRF-CEM): > 100 µg/mL; IC50 (FM3A): 97.5 µg/mL (≈ 368 µM); IC50 (MOLT-4): > 100 µg/mL
Nc1ccn(C2COC(CO)C(O)C2)c(=O)n1 (stereo not drawn) | 2 (≈ 8.29 µM) | 29 (≈ 120 µM) | 0.04 (≈ 0.166 µM) | 0.7 (≈ 2.9 µM) | 2 (≈ 8.29 µM) | 0.64 (≈ 2.65 µM) | 0.75 (≈ 3.11 µM) | 4 (≈ 16.6 µM) | 0.27 (≈ 1.12 µM) | > 0.8 | > 0.8 | 0.02 (≈ 0.0829 µM) | > 400 | 0.04 (≈ 0.166 µM) | 0.75 (≈ 3.11 µM) | 0.02 (≈ 0.0829 µM) | > 400 | 2 (≈ 8.29 µM) | 1 (≈ 4.15 µM) | 0.64 (≈ 2.65 µM) | IC50 (MT4): 1.1 µg/mL (≈ 4.56 µM); IC50 (CCRF-CEM): 1.4 µg/mL (≈ 5.8 µM); IC50 (FM3A): 28 µg/mL (≈ 116 µM); IC50 (MOLT-4): 0.87 µg/mL (≈ 3.61 µM)
Cc1cn(C2COC(CO)C(O)C2)c(=O)[nH]c1=O (stereo not drawn) | > 50 | > 100 | 150 (≈ 585 µM) | 40 (≈ 156 µM) | > 400 | > 10 | > 10 | > 400 | > 100 | > 100 | 36 (≈ 140 µM) | 20 (≈ 78 µM) | > 400 | > 100 | > 100 | 40 (≈ 156 µM) | > 400 | 7 (≈ 27.3 µM) | 40 (≈ 156 µM) | 100 (≈ 390 µM) | IC50 (MT4): > 100 µg/mL; IC50 (CCRF-CEM): > 100 µg/mL; IC50 (FM3A): > 100 µg/mL; IC50 (MOLT-4): > 100 µg/mL
Nc1nc(O)c2ncn([C@@H]3CO[C@H](CO)[C@@H](O)C3)c2n1 | 20 (≈ 71.1 µM) | 5.4 (≈ 19.2 µM) | 0.1 (≈ 0.356 µM) | 0.2 (≈ 0.711 µM) | 7 (≈ 24.9 µM) | 1.5 (≈ 5.33 µM) | 1.2 (≈ 4.27 µM) | 20 (≈ 71.1 µM) | 0.1 (≈ 0.356 µM) | > 4 | > 4 | 0.01 (≈ 0.0356 µM) | > 400 | 0.9 (≈ 3.2 µM) | 4 (≈ 14.2 µM) | 0.02 (≈ 0.0711 µM) | > 2 | 0.7 (≈ 2.49 µM) | 0.2 (≈ 0.711 µM) | 2.8 (≈ 9.95 µM) | IC50 (MT4): 21 µg/mL (≈ 74.7 µM); IC50 (CCRF-CEM): 21 µg/mL (≈ 74.7 µM); IC50 (FM3A): 12.3 µg/mL (≈ 43.7 µM); IC50 (MOLT-4): 14 µg/mL (≈ 49.8 µM)
O=c1[nH]c(=O)n(C2COC(CO)C(O)C2)cc1I (stereo not drawn) | > 50 | > 100 | 0.07 (≈ 0.19 µM) | 0.07 (≈ 0.19 µM) | > 200 | > 10 | > 10 | > 200 | > 100 | > 100 | > 100 | 0.07 (≈ 0.19 µM) | > 400 | > 100 | > 100 | 0.07 (≈ 0.19 µM) | > 200 | 0.07 (≈ 0.19 µM) | 0.07 (≈ 0.19 µM) | > 100 | IC50 (MT4): > 100 µg/mL; IC50 (CCRF-CEM): > 100 µg/mL; IC50 (FM3A): > 100 µg/mL; IC50 (MOLT-4): > 100 µg/mL
Nc1nc2c(ncn2COCCO)c(=O)[nH]1 [ACYCLOVIR] | > 200 | – | 0.02 (≈ 0.0888 µM) | 0.02 (≈ 0.0888 µM) | > 400 | – | – | 70 (≈ 311 µM) | – | – | – | 0.7 (≈ 3.11 µM) | – | – | – | 2 (≈ 8.88 µM) | > 400 | 0.7 (≈ 3.11 µM) | 0.4 (≈ 1.78 µM) | – | –
O=c1[nH]c(=O)n([C@H]2C[C@H](O)[C@@H](CO)O2)cc1/C=C/Br [BRIVUDINE] | > 200 | – | 10 (≈ 30 µM) | 0.004 (≈ 0.012 µM) | 2 (≈ 6 µM) | > 100 | > 100 | > 400 | 0.0015 (≈ 0.0045 µM) | – | – | 70 (≈ 210 µM) | > 400 | 0.0007 (≈ 0.0021 µM) | 8 (≈ 24 µM) | 300 (≈ 901 µM) | > 200 | 0.02 (≈ 0.06 µM) | 0.004 (≈ 0.012 µM) | 30 (≈ 90.1 µM) | –
Nc1nc2c(ncn2COC(CO)CO)c(=O)[nH]1 [GANCICLOVIR] | 85 (≈ 333 µM) | – | 0.004 (≈ 0.0157 µM) | 0.004 (≈ 0.0157 µM) | 70 (≈ 274 µM) | 3 (≈ 11.8 µM) | 6.2 (≈ 24.3 µM) | 2 (≈ 7.84 µM) | 0.072 (≈ 0.282 µM) | – | – | 0.02 (≈ 0.0784 µM) | – | 0.02 (≈ 0.0784 µM) | 0.1 (≈ 0.392 µM) | 0.02 (≈ 0.0784 µM) | > 400 | 0.001 (≈ 0.00392 µM) | 0.007 (≈ 0.0274 µM) | 0.9 (≈ 3.53 µM) | –
O=c1[nH]c(=O)n([C@H]2C[C@H](O)[C@@H](CO)O2)cc1I [IDOXURIDINE] | > 50 | – | 0.2 (≈ 0.565 µM) | 0.2 (≈ 0.565 µM) | 0.7 (≈ 1.98 µM) | – | – | 70 (≈ 198 µM) | 0.4 (≈ 1.13 µM) | – | – | 0.2 (≈ 0.565 µM) | > 400 | 0.17 (≈ 0.48 µM) | 4 (≈ 11.3 µM) | 0.2 (≈ 0.565 µM) | > 400 | 1 (≈ 2.82 µM) | 0.2 (≈ 0.565 µM) | 4 (≈ 11.3 µM) | –
